Results taken from ChEMBL document CHEMBL1938298, “Synthesis and characterization of [¹²⁵I]2-iodo N-[(S)-{(S)-1-methylpiperidin-2-yl}(phenyl)methyl]3-trifluoromethyl-benzamide as novel imaging probe for glycine transporter 1” (Bioorg Med Chem, 2011).
The source made the active and inactive calls. No cut-off for these calls is given here.

What was measured:
[1] = target: T1, Sodium- and chloride-dependent glycine transporter 1 (Rattus norvegicus) (UniProt P28572); test: Binding affinity to GlyT1 in rat brain striatum at 0.03 to 0.04 nM preincubated for 20 mins in binding buffer before compound addition measured after 30 mins by autoradiography in presence of 1 mM GlyT1 substrate glycine relative to control; format: tissue-based; details: tested as the 125I-labelled form
T1 sequence (whole entry): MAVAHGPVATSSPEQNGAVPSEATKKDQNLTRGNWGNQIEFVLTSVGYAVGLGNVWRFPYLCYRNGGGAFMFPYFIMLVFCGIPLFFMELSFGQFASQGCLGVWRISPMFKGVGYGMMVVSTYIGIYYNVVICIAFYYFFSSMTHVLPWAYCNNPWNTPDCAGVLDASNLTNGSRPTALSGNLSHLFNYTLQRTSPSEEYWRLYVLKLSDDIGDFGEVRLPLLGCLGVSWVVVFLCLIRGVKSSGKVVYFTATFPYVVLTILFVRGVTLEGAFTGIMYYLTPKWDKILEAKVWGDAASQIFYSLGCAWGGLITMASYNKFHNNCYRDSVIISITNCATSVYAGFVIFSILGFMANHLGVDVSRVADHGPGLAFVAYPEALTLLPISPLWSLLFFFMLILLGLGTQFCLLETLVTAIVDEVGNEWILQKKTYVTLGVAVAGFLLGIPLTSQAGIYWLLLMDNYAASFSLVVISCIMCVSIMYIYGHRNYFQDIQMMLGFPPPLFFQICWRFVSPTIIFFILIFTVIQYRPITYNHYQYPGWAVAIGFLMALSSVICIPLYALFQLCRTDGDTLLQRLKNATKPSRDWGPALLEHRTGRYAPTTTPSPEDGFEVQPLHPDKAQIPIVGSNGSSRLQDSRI

[2] = target: T1, Sodium- and chloride-dependent glycine transporter 1 (Rattus norvegicus); test: Binding affinity to GlyT1 in rat brain thalamus at 0.03 to 0.04 nM preincubated for 20 mins in binding buffer before compound addition measured after 30 mins by autoradiography in presence of 0.01 mM GlyT2 inhibitor ORG25543 relative to control; format: tissue-based; details: tested as the 125I-labelled form
[3] = target: T1, Sodium- and chloride-dependent glycine transporter 1 (Rattus norvegicus); test: Binding affinity to GlyT1 in rat brain corpus callosum at 0.03 to 0.04 nM preincubated for 20 mins in binding buffer before compound addition measured after 30 mins by autoradiography in presence of 0.01 mM GlyT1 inhibitor ALX5407 relative to control; format: tissue-based; details: tested as the 125I-labelled form
Method in brief: (§1)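 Rat brain sagittal sections (20 µm) preincubated 20 min at 25 °C in Tris-HCl buffer pH 7.5 (NaCl, KCl, MgCl2, CaCl2), then 30 min at 25 °C with [125I] tracer (100 kBq, 0.03–0.04 nM) plus competitor (10 µM; glycine 1 or 10 mM). Cold washes, imaging plate 3 days, ROI PSL minus background per mm². % control from ≥triplicate slices, three rats.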

[4] = target: T1, Sodium- and chloride-dependent glycine transporter 1 (Rattus norvegicus); test: Binding affinity to GlyT1 in rat brain corpus callosum at 0.03 to 0.04 nM preincubated for 20 mins in binding buffer before compound addition measured after 30 mins by autoradiography in presence of 10 mM GlyT1 substrate glycine relative to control; format: tissue-based; details: tested as the 125I-labelled form; method in brief: as §1
Mus musculus [5] = test: In vivo binding affinity to GlyT1 in ddY mouse brain midbrain at 200 kBq, iv after 60 mins by autoradiography relative to control; format: functional, organism-based; details: tested as the 125I-labelled form
[6] = target: T1, Sodium- and chloride-dependent glycine transporter 1 (Rattus norvegicus); test: Binding affinity to GlyT1 in rat brain cerebellar white matter at 0.03 to 0.04 nM preincubated for 20 mins in binding buffer before compound addition measured after 30 mins by autoradiography relative to control; format: tissue-based; details: tested as the 125I-labelled form
[7] = target: T1, Sodium- and chloride-dependent glycine transporter 1 (Rattus norvegicus); test: Binding affinity to GlyT1 in rat brain hippocampus at 0.03 to 0.04 nM preincubated for 20 mins in binding buffer before compound addition measured after 30 mins by autoradiography in presence of GlyT1 inhibitor N-Me-SSR504734 relative to control; format: tissue-based; details: tested as the 125I-labelled form; method in brief: as §1
[8] = target: T1, Sodium- and chloride-dependent glycine transporter 1 (Rattus norvegicus); test: Binding affinity to GlyT1 in rat brain cerebral cortex at 0.03 to 0.04 nM preincubated for 20 mins in binding buffer before compound addition measured after 30 mins by autoradiography in presence of 0.01 mM GlyT1 inhibitor HPCP relative to control; format: tissue-based; details: tested as the 125I-labelled form; method in brief: as §1
[9] = target: T1, Sodium- and chloride-dependent glycine transporter 1 (Rattus norvegicus); test: Binding affinity to GlyT1 in rat brain midbrain at 0.03 to 0.04 nM preincubated for 20 mins in binding buffer before compound addition measured after 30 mins by autoradiography relative to control; format: tissue-based; details: tested as the 125I-labelled form
[10] = target: T2, Sodium- and chloride-dependent glycine transporter 1 (Rattus norvegicus, UniProt P28572); test: Binding affinity to GlyT1 in rat cortical brain homogenate after 60 mins by gamma counting; format: tissue-based
T2 sequence (P28572 whole entry): T1 sequence (whole entry)
Method in brief: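 Saturation binding on washed rat cortical membranes (25 µg protein) with [125I]tracer 0.1–20 nM in TB1 buffer (120 mM NaCl, 2 mM KCl, 1 mM CaCl2, 1 mM MgCl2, 10 mM HEPES, pH 7.5), 60 min at room temperature. Nonspecific binding defined with 10 µM unlabeled ligand. GF/B filtration with ice-cold buffer washes, gamma counting; Kd and Bmax from saturation analysis.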

Kidney [11] = test: Drug uptake in ddY mouse kidney at 11.1 kBq, iv after 15 min by gamma counting; format: ADME, organism-based; details: in vivo
Method in brief: (§2)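 Male ddY mice (6 weeks, 30–35 g) were given about 11.1 kBq of [125I]tracer in 0.1 mL i.v. via the tail vein. At each time point the animals were killed and organs dissected, weighed and gamma-counted. Uptake is expressed as % injected dose per gram of tissue, mean ± SD, n = 5–6.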

Stomach = test: Drug uptake in ddY mouse stomach at 11.1 kBq, iv after 180 min by gamma counting; format: ADME, organism-based; details: in vivo, 3 h; method in brief: as §2
Pancreas = test: Drug uptake in ddY mouse pancreas at 11.1 kBq, iv after 60 min by gamma counting; format: ADME, organism-based; details: in vivo, 1 h; method in brief: as §2
Mus musculus [12] = test: In vivo binding affinity to GlyT1 in ddY mouse brain medullary region at 33.3 kBq, iv after 60 mins in presence of N-Me-SSR504734 2 mg/kg, iv administered 15 mins prior to compound administration relative to control; format: functional, Medulla of organ
Liver = test: Drug uptake in ddY mouse liver at 11.1 kBq, iv after 30 min by gamma counting; format: ADME, organism-based; details: in vivo, 0.5 h; method in brief: as §2
Spleen = test: Drug uptake in ddY mouse spleen at 11.1 kBq, iv after 15 min by gamma counting; format: ADME, organism-based; details: in vivo; method in brief: as §2
Intestine = test: Drug uptake in ddY mouse intestine at 11.1 kBq, iv after 30 min by gamma counting; format: ADME, organism-based; details: in vivo, 0.5 h
Method in brief: (§3)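 Male ddY mice (6 weeks, 30–35 g) received about 11.1 kBq [125I]tracer in 0.1 mL i.v. via tail vein. Killed at set times, organs dissected and weighed, radioactivity gamma counted. Reported as % injected dose/g tissue, mean ± SD, n = 5–6.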

Mus musculus [13] = test: In vivo binding affinity to GlyT1 in ddY mouse brain midbrain at 33.3 kBq, iv after 30 mins in presence of nonradioactive compound 2 mg/kg, iv administered 15 mins prior to compound administration relative to control; format: functional
[14] = Metabolic stability in ddY mouse brain assessed as compound remaining at 185 kBq after 5 mins by radio-TLC; format: ADME, tissue-based; details: read-out: Stability
Kidney [15] = test: Drug uptake in ddY mouse kidney at 11.1 kBq, iv after 0.5 min by gamma counting; format: ADME, organism-based; details: in vivo; method in brief: as §3

## CN1CCCC[C@H]1[C@@H](NC(=O)c1cccc(C(F)(F)F)c1I)c1ccccc1
[1]
  Activity: 122%
[2]
  Activity: 99.7%
[3]
  Activity: 27.8%
[4]
  Activity: 39.6%
Mus musculus [5]
  Activity: Active
[6]
  Activity: Active
[7]
  Activity: 45.8%
[8]
  Activity: 31%
[9]
  Activity: Active

## CN1CCCC[C@H]1[C@@H](NC(=O)c1cccc(C(F)(F)F)c1[125I])c1ccccc1
[10]
  Kd: 1.58 nM
Kidney [11]
  Drug uptake: 8.86 % ID/g
Stomach
  Drug uptake: 12.73 % ID/g
Pancreas
  Drug uptake: 9.51 % ID/g
Mus musculus [12]
  Activity: 47%
Liver
  Drug uptake: 14.74 % ID/g
Spleen
  Drug uptake: 5.5 % ID/g
Intestine
  Drug uptake: 5.76 % ID/g
Mus musculus [13]
  Activity: 48%
[14]
  remaining at 5 min: 92%
Kidney [15]
  Drug uptake: 4.05 % ID/g
